We go through 16 molecules from ChEMBL document CHEMBL1221323, “Iodination of verapamil for a stronger induction of death, through GSH efflux, of cancer cells overexpressing MRP1” (Bioorg Med Chem, 2010).

Data set [1] deals with BHK-21. Description: Cytotoxicity against hamster BHK21 cells expressing MRP1 after 96 hrs by MTT assay. The data set is classed as functional, cell-based. Particulars: Mesocricetus auratus, BHK-21, 96 h; call rule not given here. The essentials: (§1)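 Cells plated at 1.0 × 10⁴/well and grown 17 h, then exposed to compound diluted in complete medium (0.5% DMSO) for 96 h at 37 °C, 5% CO₂. MTT at 0.5 mg/mL added for 4 h, dye removed, formazan dissolved in isopropanol, absorbance read at 570 nm. IC50 taken from sigmoidal fits of triplicate dose–response curves.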

Data set [2] deals with BHK-21. Kind of data set: Cytotoxicity against hamster BHK21 cells after 96 hrs by MTT assay. Particulars: Mesocricetus auratus, BHK-21, 96 h. It is filed as functional, cell-based. The essentials:
as §1
(In general: Tetrazolium dyes change colour on reduction, which living cells bring about.)

For data set [3], the target named is T1, Multidrug resistance-associated protein 1 (Homo sapiens, UniProt P33527). Description: Inhibition of MRP1 expressed in hamster BHK21 cells assessed as reduction of GSH efflux at 5 uM after up to 120 mins. It is filed as cell-based. Particulars: bhk-21, 2 h. A digest of the protocol: (§2)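 Cells from the MRP1-transfected BHK-21 line (kept under methotrexate) were seeded at 1.0 × 10⁵/well, grown 17 h, then given 5 µM compound (DMSO ≤0.5%) for 10–120 min. Cells were washed in cold PBS and lysed in 0.1% Triton X-100. Total glutathione was measured by DTNB/NADPH/GSH reductase recycling (A412 kinetic, 2 min) and normalized to Bradford protein. Residual GSH is expressed as % of untreated cells; time to 50% loss is reported; triplicates.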

Data set [4] deals with T1, Multidrug resistance-associated protein 1. Kind of data set: Inhibition of MRP1 expressed in hamster BHK21 cells assessed as reduction of GSH efflux at 5 uM after up to 50 to 60 mins. It is filed as cell-based. Particulars: bhk-21, 5 µM. A digest of the protocol:
as §2

T1 sequence (P33527 whole entry): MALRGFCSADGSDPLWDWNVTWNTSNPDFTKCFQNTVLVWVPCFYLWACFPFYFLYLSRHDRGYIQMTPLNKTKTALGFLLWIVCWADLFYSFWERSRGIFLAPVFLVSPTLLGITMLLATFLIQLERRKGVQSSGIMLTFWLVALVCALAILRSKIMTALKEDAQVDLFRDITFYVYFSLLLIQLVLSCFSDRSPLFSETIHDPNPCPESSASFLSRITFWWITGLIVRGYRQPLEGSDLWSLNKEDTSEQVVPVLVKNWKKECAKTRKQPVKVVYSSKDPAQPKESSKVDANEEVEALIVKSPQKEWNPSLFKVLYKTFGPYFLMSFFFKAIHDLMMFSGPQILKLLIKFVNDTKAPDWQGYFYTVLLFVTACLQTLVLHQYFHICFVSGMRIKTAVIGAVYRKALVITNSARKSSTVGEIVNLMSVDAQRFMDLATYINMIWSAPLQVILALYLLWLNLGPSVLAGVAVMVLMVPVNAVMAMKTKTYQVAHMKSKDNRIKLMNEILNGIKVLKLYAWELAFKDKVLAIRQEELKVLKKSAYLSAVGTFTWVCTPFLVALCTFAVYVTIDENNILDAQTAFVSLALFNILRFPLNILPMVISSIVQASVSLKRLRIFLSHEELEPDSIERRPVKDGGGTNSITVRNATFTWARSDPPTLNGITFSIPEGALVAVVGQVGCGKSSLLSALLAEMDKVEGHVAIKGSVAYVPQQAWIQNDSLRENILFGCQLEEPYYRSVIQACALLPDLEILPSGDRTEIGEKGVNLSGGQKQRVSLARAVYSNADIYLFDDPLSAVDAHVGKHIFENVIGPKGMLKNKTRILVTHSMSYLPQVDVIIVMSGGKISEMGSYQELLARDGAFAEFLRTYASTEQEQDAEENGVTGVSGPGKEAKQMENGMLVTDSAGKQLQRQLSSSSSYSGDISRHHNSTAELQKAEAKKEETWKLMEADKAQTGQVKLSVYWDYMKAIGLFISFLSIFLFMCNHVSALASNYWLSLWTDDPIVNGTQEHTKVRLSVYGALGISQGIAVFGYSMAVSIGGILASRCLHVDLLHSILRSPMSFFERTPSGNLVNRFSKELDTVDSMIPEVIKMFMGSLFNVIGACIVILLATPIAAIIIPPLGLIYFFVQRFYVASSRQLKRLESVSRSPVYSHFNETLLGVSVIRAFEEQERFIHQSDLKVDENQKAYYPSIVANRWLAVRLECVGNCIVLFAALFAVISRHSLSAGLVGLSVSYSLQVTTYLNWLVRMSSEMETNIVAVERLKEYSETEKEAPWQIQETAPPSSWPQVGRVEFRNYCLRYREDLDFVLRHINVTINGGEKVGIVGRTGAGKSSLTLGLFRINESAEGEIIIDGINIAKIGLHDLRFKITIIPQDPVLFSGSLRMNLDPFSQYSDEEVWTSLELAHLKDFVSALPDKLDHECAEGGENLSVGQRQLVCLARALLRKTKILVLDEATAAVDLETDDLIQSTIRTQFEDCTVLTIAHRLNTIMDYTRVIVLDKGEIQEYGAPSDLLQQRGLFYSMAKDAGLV

By IC50 is commonly meant the concentration that inhibits the measured activity by half. Read a low IC50 as higher potency. With `COc1ccc(C(C#N)(CCCN(C)CCc2ccc(O)cc2)C(C)C)cc1OC` (configuration not stated), the IC50 is 11.7 µM in data set [1] and 55.9 µM in data set [2].
On to `COc1ccc(CCN(C)CCCC(C#N)(c2ccc(OC)c(OC)c2)C(C)C)cc1` (configuration not stated), for which the “inhibition (INH)” value in data set [3] is recorded as “Not Active”. The IC50 in data set [1] was 17.2 µM; in data set [2] it was 33.6 µM.
Regarding `COc1ccc(C(C#N)(CCCN(C)CCc2cc(I)c(OC)c(I)c2)C(C)C)cc1OC` (configuration not stated), in data set [3], the “inhibition (INH)” value is “Not Active”. Further, the IC50 in data set [1] turned out to be 1.7 µM; in data set [2] it was 8.9 µM.
As to `COc1ccc(C(C#N)(CCCN(C)Cc2cc(I)c(O)c(I)c2)C(C)C)cc1OC` (configuration not stated), the IC50 in data set [1] was 6.6 µM; in data set [2] it was 27.4 µM.
As for `COc1ccc(C(C#N)(CCCN(C)Cc2ccc(O)c(I)c2)C(C)C)cc1OC` (configuration not stated), the figures for the IC50 in data set [1] and in data set [2] were 13 µM and 14.1 µM, respectively.
`COc1ccc(CCN(C)CCCC(C#N)(c2ccc(OC)c(OC)c2)C(C)C)cc1I` (configuration not stated): the “inhibition (INH)” value in data set [3] was “Not Active”. In addition, the IC50 in data set [1] was determined as 4.7 µM; in data set [2], 13 µM.
Turning to `COc1ccc(C(C#N)(CCCN(C)Cc2ccc(O)cc2)C(C)C)cc1OC` (configuration not stated), the IC50 turned out to be 6.6 µM in data set [1] and 28.5 µM in data set [2]. The “inhibition (INH)” value in data set [4] is on record as “Not Active”.
On to `COc1ccc(C(C#N)(CCCN(C)CCCc2ccc(O)c(I)c2)C(C)C)cc1OC` (configuration not stated), for which the IC50 in data set [1] is 9.3 µM; in data set [2], 9.4 µM.
The matching figures for `COc1ccc(C(C#N)(CCCNCCc2cc(I)c(O)c(I)c2)C(C)C)cc1OC` (configuration not stated): 1.96 µM and 13.8 µM.
The matching figures for `COc1ccc(C(C#N)(CCCN(C)CCCc2cc(I)c(O)c(I)c2)C(C)C)cc1OC` (configuration not stated): 6 µM and 33.1 µM.
For `COc1ccc(C(C#N)(CCCN(C)CCc2cc(I)c(O)c(I)c2)C(C)C)cc1OC` (configuration not stated), in that order: 1.1 µM and 54.7 µM.
On to `COc1ccc(C(C#N)(CCCN(C)CCCc2ccc(O)cc2)C(C)C)cc1OC` (configuration not stated), for which the figures for the IC50 in data set [1] and in data set [2] were 20.9 µM and not below 100 µM, respectively. In addition, in data set [4], the “inhibition (INH)” value is “Not Active”.
Turning to `COc1ccc(C(C#N)(CCCNCCc2ccc(O)c(I)c2)C(C)C)cc1OC` (configuration not stated), the IC50 is 0.78 µM in data set [1] and 14.2 µM in data set [2].
For `COc1ccc(C(C#N)(CCCNCCc2ccc(O)cc2)C(C)C)cc1OC` (configuration not stated), in that order: 38.1 µM and not below 100 µM.
Regarding `COc1ccc(CCN(C)CCCC(C#N)(c2ccc(OC)c(OC)c2)C(C)C)cc1OC` (configuration not stated) [VERAPAMIL], the IC50 in data set [1] was 10.6 µM; in data set [2] it was not below 100 µM.
Regarding `COc1ccc(C(C#N)(CCCN(C)CCc2ccc(O)c(I)c2)C(C)C)cc1OC` (configuration not stated), the IC50 in data set [1] was found to be 8.6 µM; in data set [2], 32.8 µM.
